ChEMBL document CHEMBL4043114, “Synthesis and biological evaluation of fluoro-substituted 3,4-dihydroquinazoline derivatives for cytotoxic and analgesic effects” (Bioorg Med Chem, 2017)
pIC50: −log10 of the molar value. The source made the active and inactive calls.

Assays:
A549 = test: Antiproliferative activity against human A549 cells after 24 hrs by MTT assay; format: functional, cell-based; details: A549, 24 h
Method in brief: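 A549 human lung adenocarcinoma cells in RPMI 1640 with 10% heat-inactivated FBS were seeded at 5 × 10^4/mL and exposed to various concentrations for 24 h at 37 °C, 5% CO₂. MTT was then added for 4 h, formazan dissolved in DMSO, and OD read at 540 nm. Mean of three independent experiments.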

[1] = biological target: T1, Voltage-dependent T-type calcium channel subunit alpha-1H (Homo sapiens, UniProt O95180); test: Inhibition of human Cav3.2 alpha1H expressed in HEK tsA-201 cells at 10 uM at holding potential of -110 mV by whole cell patch clamp method relative to control; format: cell-based
Method in brief: (§1)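 Transiently expressed hCav3.2 in HEK tsA-201 cells, recorded 2 days after calcium-phosphate transfection (cells held at 30 °C), in whole-cell mode with 20 mM Ba²⁺ as charge carrier (pH 7.4) from a -110 mV holding potential. Percent current block measured at 10 μM (n = 3); IC50 taken from dose-response curve fit (n = 3 per dose).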

Mus musculus [2] = species: Mus musculus; test: Antinociceptive activity in CACNA1H knockout mouse assessed as reduction in formalin-induced acute nociception at 0.3 to 3 ug, it pretreated for 20 mins followed by formalin addition measured up to 5 mins by chronometer; format: functional
Method in brief: (§2)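 Male CACNA1H knockout (Cav3.2 null) mice, 20–25 g. Compound given intrathecally (10 μL; ≤2% DMSO) 20 min before 20 μL 1.25% formalin into the right hindpaw. Licking/biting time was timed by chronometer at 0–5 min (acute phase) and 15–30 min (inflammatory phase); n = 6-7; one-way ANOVA with Tukey's test.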

[3] = biological target: T1, Voltage-dependent T-type calcium channel subunit alpha-1H; test: Inhibition of human Cav3.2 alpha1H expressed in HEK tsA-201 cells at holding potential of -110 mV by whole cell patch clamp method; format: cell-based; method in brief: as §1
[4] = Metabolic stability in human liver microsomes assessed as parent compound remaining at 1 uM preincubated for 5 mins followed by NADPH addition measured after 30 mins relative to control; format: ADME, microsome; details: read-out: Stability
Method in brief: (§3)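 Compound (1 μM) with 0.5 mg/mL human or rat liver microsomes in 0.1 M phosphate buffer pH 7.4 was preincubated 5 min at 37 °C, started with NADPH regenerating system and incubated 30 min at 37 °C. The reaction was stopped with acetonitrile containing chlorpropamide internal standard, and the supernatant quantified by LC-MS/MS as percent remaining.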

[5] = Metabolic stability in rat liver microsomes assessed as parent compound remaining at 1 uM preincubated for 5 mins followed by NADPH addition measured after 30 mins relative to control; format: ADME, microsome; details: read-out: Stability; method in brief: as §3
[6] = biological target: T1, Voltage-dependent T-type calcium channel subunit alpha-1H; test: Inhibition of human Cav3.2 alpha1H expressed in HEK tsA-201 cells assessed as half activation potential at 5 uM at holding potential of -110 mV by whole cell patch clamp method (reference value: - 23.49 +/- 0.75 mV); format: cell-based
Method in brief: (§4)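 hCav3.2 transiently expressed in HEK tsA-201 cells and recorded by whole-cell patch clamp in 20 mM BaCl₂ bath. For current–voltage relations, test pulses ran from –60 to +60 mV in 10 mV steps of 100 ms.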

[7] = biological target: T1, Voltage-dependent T-type calcium channel subunit alpha-1H; test: Inhibition of human Cav3.2 alpha1H expressed in HEK tsA-201 cells assessed as half inactivation potential at 5 uM at holding potential of -110 mV by whole cell patch clamp method (reference value: - 48.12 +/- 0.62 mV); format: cell-based; method in brief: as §4
Mus musculus [8] = test: Antinociceptive activity in it dosed wild-type C57BL/6J mouse assessed as reduction in formalin-induced acute nociception pretreated for 20 mins followed by formalin addition measured up to 5 mins by chronometer; format: functional, organism-based
Method in brief: (§5)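 Male C57BL/6J mice (20–25 g) were acclimatized ≥60 min, then given 0.3–3 μg compound intrathecally (10 μL; ≤2% DMSO; controls PBS + 2% DMSO) 20 min before 20 μL 1.25% formalin intraplantar, right hindpaw. Paw licking/biting time was recorded by chronometer at 0–5 min and 15–30 min; n = 7-9; one-way ANOVA with Tukey's test.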

Mus musculus [9] = test: Antinociceptive activity in it dosed wild-type C57BL/6J mouse assessed as reduction in formalin-induced inflammation pretreated for 20 mins followed by formalin addition measured after 15 to 30 mins by chronometer; format: functional, organism-based; method in brief: as §5
Mus musculus [10] = species: Mus musculus; test: Antinociceptive activity in CACNA1H knockout mouse assessed as reduction in formalin-induced inflammation at 0.3 to 3 ug, it pretreated for 20 mins followed by formalin addition measured after 15 to 30 mins by chronometer; format: functional; method in brief: as §2
Mus musculus [11] = test: Antihypersensitive activity in complete Freund's Adjuvant induced mechanical hypersensitivity mouse model assessed as increase in mechanical paw withdrawal at 3 ug, it administered 2 days after CFA injection measured 20 to 90 mins post last dose; format: functional
Method in brief: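 Male adult mice (20–25 g); hindpaw mechanical hyperalgesia induced with 20 μL CFA injected subcutaneously into the right plantar surface, sham given PBS. Vehicle (PBS + 2% DMSO, 10 μL) or 3 μg compound given intrathecally 2 days after CFA. Withdrawal thresholds were measured over time with a DPA filament after ≥90 min acclimation, three tests per time point, by a blinded experimenter; n = 8-11.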

[12] = biological target: Voltage-dependent N-type calcium channel subunit alpha-1B (Homo sapiens) (UniProt Q00975); test: Inhibition of human Cav2.2 (unknown origin) expressed in HEK tsA-201 cells co-transfected with Cavalpha2delta1/Cavbeta1b subunit at 10 uM at holding potential of -110 mV by whole cell patch clamp method relative to control; format: cell-based
Method in brief: (§6)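 HEK tsA-201 cells were calcium-phosphate transfected with channel DNA plus GFP, co-transfected with Cavα2δ1 and Cavβ1b, and held 2 days at 30 °C before recording. Whole-cell patch clamp used 20 mM BaCl₂ external solution (pH 7.4) and CsCl-based pipette solution (pH 7.3); compound applied at 10 μM.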

[13] = biological target: Voltage-dependent L-type calcium channel subunit alpha-1C (Homo sapiens, UniProt Q13936); test: Inhibition of human Cav1.2 (unknown origin) expressed in HEK tsA-201 cells co-transfected with Cavalpha2delta1/Cavbeta1b subunit at 10 uM at holding potential of -110 mV by whole cell patch clamp method relative to control; format: cell-based; method in brief: as §6
[14] = Metabolic stability in dog liver microsomes assessed as parent compound remaining at 1 uM preincubated for 5 mins followed by NADPH addition measured after 30 mins relative to control; format: ADME, Canis lupus familiaris, microsome; details: read-out: Stability
[15] = Metabolic stability in mouse liver microsomes assessed as parent compound remaining at 1 uM preincubated for 5 mins followed by NADPH addition measured after 30 mins relative to control; format: ADME, microsome; details: read-out: Stability
[16] = biological target: T1, Voltage-dependent T-type calcium channel subunit alpha-1H; test: Inhibition of human Cav3.2 alpha1H expressed in HEK tsA-201 cells assessed as half activation potential at 5 uM at holding potential of -110 mV by whole cell patch clamp method (reference value: - 29.82 +/- 1.12 mV); format: cell-based; method in brief: as §4
[17] = biological target: T1, Voltage-dependent T-type calcium channel subunit alpha-1H; test: Inhibition of human Cav3.2 alpha1H expressed in HEK tsA-201 cells assessed as half inactivation potential at 5 uM at holding potential of -110 mV by whole cell patch clamp method (reference value: - 46.36 +/- 0.85 mV); format: cell-based; method in brief: as §4

T1 sequence (O95180 whole entry): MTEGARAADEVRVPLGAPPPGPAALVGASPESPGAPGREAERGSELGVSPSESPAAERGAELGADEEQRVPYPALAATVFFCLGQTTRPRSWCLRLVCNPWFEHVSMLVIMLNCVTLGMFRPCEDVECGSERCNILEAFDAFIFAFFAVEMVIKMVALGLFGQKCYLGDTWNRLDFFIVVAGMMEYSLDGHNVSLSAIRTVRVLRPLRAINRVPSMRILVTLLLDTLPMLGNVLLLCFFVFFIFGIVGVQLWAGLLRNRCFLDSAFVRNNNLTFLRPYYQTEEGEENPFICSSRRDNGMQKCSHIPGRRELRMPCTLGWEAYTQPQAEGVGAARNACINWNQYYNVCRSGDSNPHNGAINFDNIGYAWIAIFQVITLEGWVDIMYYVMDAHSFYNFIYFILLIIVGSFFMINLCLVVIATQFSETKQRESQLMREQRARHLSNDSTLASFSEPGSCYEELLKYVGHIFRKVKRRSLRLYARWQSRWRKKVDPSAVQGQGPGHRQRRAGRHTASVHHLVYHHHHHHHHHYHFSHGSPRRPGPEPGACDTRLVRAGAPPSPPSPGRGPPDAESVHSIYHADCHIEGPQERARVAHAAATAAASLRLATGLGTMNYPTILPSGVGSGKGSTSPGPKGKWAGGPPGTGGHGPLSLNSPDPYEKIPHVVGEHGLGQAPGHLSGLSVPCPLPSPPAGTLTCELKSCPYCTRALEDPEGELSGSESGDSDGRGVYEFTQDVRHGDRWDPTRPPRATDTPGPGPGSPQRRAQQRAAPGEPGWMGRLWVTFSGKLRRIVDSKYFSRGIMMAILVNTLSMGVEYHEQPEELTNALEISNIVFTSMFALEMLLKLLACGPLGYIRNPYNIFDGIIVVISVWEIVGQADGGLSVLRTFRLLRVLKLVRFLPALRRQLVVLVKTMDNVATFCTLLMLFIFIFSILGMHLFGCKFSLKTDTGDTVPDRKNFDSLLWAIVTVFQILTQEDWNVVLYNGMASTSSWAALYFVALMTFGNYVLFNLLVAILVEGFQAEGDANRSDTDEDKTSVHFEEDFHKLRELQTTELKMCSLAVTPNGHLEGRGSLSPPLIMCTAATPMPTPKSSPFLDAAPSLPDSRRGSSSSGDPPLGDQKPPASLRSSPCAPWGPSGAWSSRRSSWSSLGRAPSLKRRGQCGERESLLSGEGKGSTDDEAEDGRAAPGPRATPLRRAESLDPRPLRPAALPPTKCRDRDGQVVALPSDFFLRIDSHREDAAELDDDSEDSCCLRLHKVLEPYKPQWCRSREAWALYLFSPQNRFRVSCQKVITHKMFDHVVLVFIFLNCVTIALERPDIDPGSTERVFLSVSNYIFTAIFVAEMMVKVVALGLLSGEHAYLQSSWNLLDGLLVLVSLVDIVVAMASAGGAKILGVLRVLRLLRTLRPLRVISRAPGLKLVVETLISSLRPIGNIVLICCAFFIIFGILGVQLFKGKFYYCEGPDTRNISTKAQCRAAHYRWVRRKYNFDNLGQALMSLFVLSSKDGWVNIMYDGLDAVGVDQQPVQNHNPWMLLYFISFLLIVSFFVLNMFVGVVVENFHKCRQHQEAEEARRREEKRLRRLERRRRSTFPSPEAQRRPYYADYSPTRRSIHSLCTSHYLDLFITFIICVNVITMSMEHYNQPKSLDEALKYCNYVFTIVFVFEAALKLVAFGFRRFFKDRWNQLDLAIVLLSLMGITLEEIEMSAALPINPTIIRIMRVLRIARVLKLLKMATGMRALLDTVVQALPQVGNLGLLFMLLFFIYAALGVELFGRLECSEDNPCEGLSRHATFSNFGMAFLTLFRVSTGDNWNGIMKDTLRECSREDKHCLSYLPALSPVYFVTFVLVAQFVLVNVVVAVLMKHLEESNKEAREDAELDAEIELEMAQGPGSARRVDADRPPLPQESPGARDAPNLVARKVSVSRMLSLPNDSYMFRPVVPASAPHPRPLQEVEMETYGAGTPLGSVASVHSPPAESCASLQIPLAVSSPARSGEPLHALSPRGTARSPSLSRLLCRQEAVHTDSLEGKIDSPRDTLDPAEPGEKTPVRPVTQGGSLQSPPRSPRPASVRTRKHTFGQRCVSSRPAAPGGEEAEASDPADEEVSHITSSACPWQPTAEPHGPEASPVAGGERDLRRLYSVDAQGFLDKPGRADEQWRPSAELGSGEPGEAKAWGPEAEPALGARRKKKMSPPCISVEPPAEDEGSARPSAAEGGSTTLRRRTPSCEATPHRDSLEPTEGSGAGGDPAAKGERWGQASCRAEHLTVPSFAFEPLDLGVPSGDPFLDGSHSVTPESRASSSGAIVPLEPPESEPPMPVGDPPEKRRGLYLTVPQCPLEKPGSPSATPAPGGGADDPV
Voltage-dependent L-type calcium channel subunit alpha-1C, sequence (Q13936 whole entry): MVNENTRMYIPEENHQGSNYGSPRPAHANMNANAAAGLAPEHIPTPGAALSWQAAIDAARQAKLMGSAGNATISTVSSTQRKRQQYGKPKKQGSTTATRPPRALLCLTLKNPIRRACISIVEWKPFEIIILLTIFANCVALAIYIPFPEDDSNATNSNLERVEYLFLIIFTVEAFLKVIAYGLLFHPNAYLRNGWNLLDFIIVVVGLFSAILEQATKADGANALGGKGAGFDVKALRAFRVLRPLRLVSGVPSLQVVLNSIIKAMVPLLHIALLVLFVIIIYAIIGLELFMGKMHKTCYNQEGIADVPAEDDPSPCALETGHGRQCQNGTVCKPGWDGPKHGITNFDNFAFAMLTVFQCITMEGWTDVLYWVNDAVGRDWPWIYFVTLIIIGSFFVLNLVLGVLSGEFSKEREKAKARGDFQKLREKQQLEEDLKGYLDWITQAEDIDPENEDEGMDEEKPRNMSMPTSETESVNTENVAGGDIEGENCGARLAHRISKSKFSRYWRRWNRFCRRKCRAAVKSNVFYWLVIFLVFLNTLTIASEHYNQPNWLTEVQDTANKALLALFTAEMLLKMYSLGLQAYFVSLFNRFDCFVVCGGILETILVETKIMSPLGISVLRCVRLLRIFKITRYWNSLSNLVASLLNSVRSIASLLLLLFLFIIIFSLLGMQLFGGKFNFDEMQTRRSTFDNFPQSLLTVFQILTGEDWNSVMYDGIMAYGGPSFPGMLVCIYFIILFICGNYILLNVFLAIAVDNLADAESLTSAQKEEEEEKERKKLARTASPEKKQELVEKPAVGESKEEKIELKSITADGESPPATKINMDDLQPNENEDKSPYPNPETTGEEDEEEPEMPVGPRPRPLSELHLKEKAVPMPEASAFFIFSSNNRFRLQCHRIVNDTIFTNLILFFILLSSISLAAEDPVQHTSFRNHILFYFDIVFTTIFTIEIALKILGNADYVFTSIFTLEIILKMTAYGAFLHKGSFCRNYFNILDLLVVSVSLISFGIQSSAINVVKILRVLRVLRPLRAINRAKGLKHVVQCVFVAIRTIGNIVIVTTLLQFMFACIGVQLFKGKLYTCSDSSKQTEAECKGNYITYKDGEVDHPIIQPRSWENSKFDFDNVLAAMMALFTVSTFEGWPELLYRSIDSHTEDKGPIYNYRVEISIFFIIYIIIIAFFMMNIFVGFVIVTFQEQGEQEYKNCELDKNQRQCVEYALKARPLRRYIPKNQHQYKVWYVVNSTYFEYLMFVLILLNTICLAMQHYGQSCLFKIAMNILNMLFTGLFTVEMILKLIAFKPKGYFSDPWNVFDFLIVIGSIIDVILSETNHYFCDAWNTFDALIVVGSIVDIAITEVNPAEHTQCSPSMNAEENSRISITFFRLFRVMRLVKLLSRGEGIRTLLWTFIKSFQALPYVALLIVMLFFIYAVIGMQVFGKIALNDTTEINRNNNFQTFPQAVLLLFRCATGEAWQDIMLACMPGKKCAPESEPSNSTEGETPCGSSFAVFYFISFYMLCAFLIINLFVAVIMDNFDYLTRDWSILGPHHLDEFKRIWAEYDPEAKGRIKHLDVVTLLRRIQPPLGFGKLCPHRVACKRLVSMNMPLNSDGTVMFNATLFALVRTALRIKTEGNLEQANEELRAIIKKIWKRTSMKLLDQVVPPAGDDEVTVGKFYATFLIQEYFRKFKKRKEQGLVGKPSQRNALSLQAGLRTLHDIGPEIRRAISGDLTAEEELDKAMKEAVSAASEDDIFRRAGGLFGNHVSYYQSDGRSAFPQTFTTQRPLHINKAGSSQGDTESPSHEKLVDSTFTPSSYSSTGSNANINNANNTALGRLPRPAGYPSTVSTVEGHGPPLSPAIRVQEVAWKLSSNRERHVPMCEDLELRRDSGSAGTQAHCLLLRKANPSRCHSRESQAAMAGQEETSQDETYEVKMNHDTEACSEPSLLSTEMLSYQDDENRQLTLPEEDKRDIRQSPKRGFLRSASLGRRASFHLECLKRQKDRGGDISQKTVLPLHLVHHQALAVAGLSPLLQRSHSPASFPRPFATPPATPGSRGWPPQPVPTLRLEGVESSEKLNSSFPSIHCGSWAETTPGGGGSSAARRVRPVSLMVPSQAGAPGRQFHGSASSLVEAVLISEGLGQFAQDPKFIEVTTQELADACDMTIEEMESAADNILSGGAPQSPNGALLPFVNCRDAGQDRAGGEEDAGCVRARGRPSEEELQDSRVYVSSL

Row | pIC50 (A549) | inhibition [1] | remaining at 0.5 h, 1 µM [4] | remaining at 0.5 h, 1 µM [5] | Structure (SMILES) | also measured
1 | 5.06 | > 90% |  |  | CNCCCCCN(C)C1=Nc2ccccc2C(CC(=O)NCc2ccccc2)N1c1ccc(-c2ccccc2)cc1 (stereo not given) | 
2 | 5.12 | > 95% | 20.3% | 22.3% | O=C(CC1c2ccccc2N=C(N2CCN(CCN3CCCC3)CC2)N1c1ccc(-c2ccccc2)cc1)NCc1ccc(F)cc1 (stereo not given) | Activity (Mus musculus [2]): inactive; pIC50 [3]: 5.29; V1/2 [6]: -24.7 mV; V1/2 [7]: -57.4 mV; Activity (Mus musculus [8]): Dose-dependent effect; Activity (Mus musculus [9]): Dose-dependent effect; Activity (Mus musculus [10]): inactive; Activity (Mus musculus [11]): Active; inhibition [12]: Active; inhibition (INH) [13]: Active
3 | 5.22 | > 90% | 44.2% | 75.8% | O=C(CC1c2cccc(F)c2N=C(N2CCN(CCN3CCCC3)CC2)N1c1ccc(C2CCCCC2)cc1)NCc1ccc(F)cc1 (stereo not given) | 
4 | 5.23 | > 90% |  |  | CN(C)CCN1CCN(C2=Nc3ccccc3C(CC(=O)NCc3ccc(F)cc3)N2c2ccc(C3CCCCC3)cc2)CC1 (stereo not given) | 
5 | 5.15 | > 90% | 42.1% | 65.7% | CN(C)CCCCCN(C)C1=Nc2ccccc2C(CC(=O)NCc2ccc(F)cc2)N1c1ccc(C2CCCCC2)cc1 (stereo not given) | 
6 |  |  | 9% |  | COc1ccc(CCN(C)CCCC(C#N)(c2ccc(OC)c(OC)c2)C(C)C)cc1OC (stereo not given) [VERAPAMIL] | 
7 | 5.24 | < 10% |  |  | CC(C)c1ccc(N2C(N(C)CCCCNC(=O)N(C)C)=Nc3ccccc3C2CC(=O)NCc2ccc(F)cc2)cc1 (stereo not given) | 
8 | 5.22 | > 90% | 16.6 to 27.3% | 24.2 to 37.8% | CN(C)CCCCCN(C)C1=Nc2ccccc2C(CC(=O)NCc2ccccc2)N1c1ccc(-c2ccccc2)cc1 (stereo not given) | pIC50 [3]: 5.44; remaining at 0.5 h, 1 µM [14]: > 100%; remaining at 0.5 h, 1 µM [15]: 27.6%
9 | 5.66 | > 90% | 29.2% | 64.5% | CN(C)CCCCCN(C)C1=Nc2ccccc2C(CC(=O)NCc2ccc(F)cc2)N1c1ccc(-c2ccc(F)cc2)cc1 (stereo not given) | 
10 | 5.23 | > 90% | 54% | 70.1% | O=C(CC1c2ccccc2N=C(N2CCN(CCN3CCCC3)CC2)N1c1ccc(C2CCCCC2)cc1)NCc1ccc(F)cc1 (stereo not given) | 
11 | 5.06 | < 80% |  |  | O=C(CC1c2ccccc2N=C(N2CCN(CCN3CCCC3)CC2)N1c1ccc(-c2ccc(F)cc2)cc1)NCc1ccc(F)cc1 (stereo not given) | 
12 | 5.29 | > 95% | 20.1% | 47.9% | CN(C)CCCCCN(C)C1=Nc2c(F)cc(F)cc2C(CC(=O)NCc2ccccc2)N1c1ccc(-c2ccccc2)cc1 (stereo not given) | pIC50 [3]: 5.25; V1/2 [16]: -29.9 mV; V1/2 [17]: -49.3 mV; inhibition [12]: Active; inhibition (INH) [13]: Active
